Measurements as given in PMC8359148 (ACS Omega, 2021).
“Also recorded” adds a separate entry of the source.

What was measured:
[1] = test system: chloroquine-resistant P. falciparum Dd2 parasites; test: SYBR Green I dose–response assay against Dd2 parasites; type: cell-based; settings: Plasmodium falciparum, DD2, read-out: EC50 Dd2, chloroquine-resistant P. falciparum Dd2, three or more independent experiments
Outline: (§1)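 Dose–response EC50 values, each from three or more independent experiments. Dd2 and 3D7 runs use chloroquine as comparator. The selectivity index is calculated as HepG2 EC50 divided by Dd2 EC50.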

[2] = test system: wild-type P. falciparum 3D7 cells; test: dose–response assay against 3D7 cells; type: cell-based; settings: Plasmodium falciparum, 3D7, read-out: EC50 3D7
Outline: as §1

[3] = test system: HepG2 (liver hepatocellular carcinoma) cells; test: HepG2; type: cell-based, human
Outline: as §1

[4] = test system: tightly synchronized P. falciparum Dd2 cells; test: developmental stage-specific action; type: cell-based, Plasmodium falciparum
Outline: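 Tightly synchronized Dd2 cultures are treated with 1.25 μM test compound at 6, 18, 30 or 42 HPI, with 0.1% DMSO-treated infected RBCs as negative control and DHA and atovaquone as positive controls. Every 12 h, Giemsa-stained smears are read. Flow cytometry samples are fixed in 4% paraformaldehyde/0.0075% glutaraldehyde, permeabilized with 0.25% Triton X-100, RNase-treated (50 μg/mL) and YOYO-1 stained; parasitemia is taken by flow cytometry.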

[5] = test system: P. falciparum Dd2 cultures; test: kinetic kill experiments; type: cell-based, Plasmodium falciparum
Outline: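 Asynchronous Dd2 cultures are exposed to test compound for 6, 12, 24 or 48 h at 0.15% DMSO, then washed three times in RPMI and resuspended in culture medium. Parasite growth is monitored daily for 96 h. DHA (50 nM) and atovaquone (6.6 nM) serve as controls.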

solubility = type: physicochemical
Outline: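 DMSO solubility is tested up to 100 mM, the highest concentration tested. For aqueous solubility, PBS is slowly titrated into 10 mM DMSO stock to give 100 μM, the highest concentration tested. Clarity is checked visually against a PBS standard at room temperature over 24 h.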

chemical stability = type: physicochemical

CC[C@@]12C=C(C(=O)OC)n3c(c(c4ccccc43)CCN(C(=O)c3ccccn3)CCC1)[C@@H]2c1ccc(O)cc1 [Compound 30, methyl (11S,19S)-11-ethyl-19-(4-hydroxyphenyl)-15-(pyridine-2-carbonyl)-8,15-diazatetracyclo[9.6.2.0^2,7.0^8,18]nonadeca-1(18),2(7),3,5,9-pentaene-9-carboxylate]
EC50 [1]: 250 ± 4 nM
EC50 [2]: 1190 ± 250 nM
selectivity index (SI) ([3]; HepG2 EC50/EC50 Dd2 cells): >100
EC50 ([3]; Homo sapiens, HepG2, read-out: EC50 HepG2): > 25000 nM
parasitemia (flow cytometry) ([4]; Dd2 cells treated at 6, 18 and 30 HPI, 5 x EC50): remarkable decrease in parasitemia
effect on maturation when treated at 42 HPI ([4]; Dd2 cells treated at 42 HPI, 5 x EC50): did not inhibit maturation
stage-specific activity ([4]; synchronized Dd2, 5 x EC50 (1.25 μM), treated at 6, 18, 30 and 42 HPI): prevents exit on the parasite from the schizont stage; also recorded: arrested at the late schizont stage; also recorded: do not advance beyond the late schizont stage; also recorded: act specifically on the trophozoite/schizont stage
effect after 24 h treatment ([5]; 5× EC50, 24 h treatment, based on the 96 h time point): reduces parasitemia
effect after 48 h treatment ([5]; 5× EC50, 48 h treatment): more dramatic parasitocidal effect
kill rate ([5]; Dd2 cultures, 5 × EC50, treatment time required to kill): >24 h
solubility at 24 h (solubility; PBS buffer, aqueous buffer, kinetic from dmso stock): ≥ 0.1 mM
solubility (solubility; biological grade DMSO, organic solvent or mixture): ≥ 100 mM
chemical stability in acidified PBS (chemical stability; 100 μM, PBS pH 2.0 (1.95), 24 h room temperature then 24 h 37 °C, TLC and NMR): no compound breakdown; also recorded: no degradation
chemical stability in PBS pH 7.4 (chemical stability; 100 μM, PBS pH 7.4, 24 h room temperature then 24 h 37 °C, TLC and NMR): no compound breakdown; also recorded: no degradation
chemical stability during NMR experiments (chemical stability; 100 °C for multiple hours): without showing compound breakdown
